Laboratory results: EPA's CvTdb concentration-time database

Assays:
[1] = test system: Rat; experiment: concentration in heart after dosing; details: 4 h; dosed: Bis 2-Chloroethoxy Methane; 20 mg/kg; iv; Male; F344
[2] = test system: Rat; experiment: concentration in heart after dosing; details: 10 min; dosed: Bis 2-Chloroethoxy Methane; 20 mg/kg; iv; Female; F344
[3] = test system: Rat; experiment: concentration in plasma after dosing; details: 4 h; dosed: Bis 2-Chloroethoxy Methane; 20 mg/kg; iv; Female; F344
[4] = test system: Rat; experiment: concentration in liver after dosing; details: 1 h; dosed: Bis 2-Chloroethoxy Methane; 20 mg/kg; iv; Female; F344
[5] = test system: Rat; experiment: concentration in heart after dosing; details: 2 h; dosed: Bis 2-Chloroethoxy Methane; 20 mg/kg; iv; Female; F344
[6] = test system: Rat; experiment: concentration in plasma after dosing; details: 5 h; dosed: Bis 2-Chloroethoxy Methane; 20 mg/kg; iv; Female; F344
[7] = test system: Rat; experiment: concentration in heart after dosing; details: 3 h; dosed: Bis 2-Chloroethoxy Methane; 20 mg/kg; iv; Male; F344
[8] = test system: Rat; experiment: concentration in thymus after dosing; details: 2 h; dosed: Bis 2-Chloroethoxy Methane; 20 mg/kg; iv; Male; F344
[9] = test system: Rat; experiment: concentration in brain after dosing; details: 1 h; dosed: Fluorotelomer alcohol 8+2; 24 mg/kg; oral; Male; Harlan Sprague Dawley
[10] = test system: Rat; experiment: concentration in kidney after dosing; details: 6 h; dosed: Fluorotelomer alcohol 8+2; 24 mg/kg; oral; Male; Harlan Sprague Dawley
[11] = test system: Rat; experiment: concentration in plasma after dosing; details: dosed: Fluorotelomer alcohol 8+2, 12 mg/kg, oral, Male, Harlan Sprague Dawley
[12] = test system: Rat; experiment: concentration in kidney after dosing; details: 3 h; dosed: Fluorotelomer alcohol 8+2; 24 mg/kg; oral; Male; Harlan Sprague Dawley
[13] = test system: Rat; experiment: concentration in plasma after dosing; details: dosed: Fluorotelomer alcohol 8+2, 40 mg/kg, iv, Female, Harlan Sprague-Dawley
[14] = test system: Rat; experiment: concentration in brain after dosing; details: 12 h; dosed: Fluorotelomer alcohol 8+2; 24 mg/kg; oral; Male; Harlan Sprague Dawley
[15] = test system: Rat; experiment: concentration in plasma after dosing; details: 2 h; dosed: Di-n-butyl phthalate; 20 mg/kg; iv; Male; Sprague-Dawley
[16] = test system: Rat; experiment: concentration in plasma after dosing; details: 6 h; dosed: Di-n-butyl phthalate; 20 mg/kg; iv; Male; Sprague-Dawley
[17] = test system: Rat; experiment: concentration in plasma after dosing; details: 2 h; dosed: Di-n-butyl phthalate; 50 mg/kg; oral; Male; Sprague-Dawley
[18] = test system: Rat; experiment: concentration in kidney after dosing; details: 864 h; dosed: Perfluorodecanoic acid; 10 mg/kg; oral; Male; Harlan Sprague Dawley
[19] = test system: Rat; experiment: concentration in kidney after dosing; details: 1848 h; dosed: Perfluorodecanoic acid; 10 mg/kg; oral; Male; Harlan Sprague Dawley
[20] = test system: Rat; experiment: concentration in plasma after dosing; details: dosed: Perfluorodecanoic acid, 2 mg/kg, iv, Male, F344
[21] = test system: Rat; experiment: concentration in plasma after dosing; details: dosed: Perfluorodecanoic acid, 2 mg/kg, iv, Male, F344; remark: listed apart in the source
[22] = test system: Rat; experiment: concentration in plasma after dosing; details: 0.25 h; dosed: Primidone; 80 mg/kg; oral; Female; Harlan Sprague-Dawley
[23] = test system: Rat; experiment: concentration in plasma after dosing; details: 10 h; dosed: Thiodiglycolic Acid; 20 mg/kg; iv; Male; F344
[24] = test system: Rat; experiment: concentration in thymus after dosing; details: 3 h; dosed: Thiodiglycolic Acid; 20 mg/kg; iv; Female; Harlan Sprague Dawley
[25] = test system: Rat; experiment: concentration in plasma after dosing; details: 4 h; dosed: Thiodiglycolic Acid; 20 mg/kg; iv; Female; Harlan Sprague Dawley
[26] = test system: Rat; experiment: concentration in plasma after dosing; details: 4 h; dosed: Thiodiglycolic Acid; 20 mg/kg; iv; Male; Harlan Sprague Dawley
[27] = test system: Rat; experiment: concentration in heart after dosing; details: 40 min; dosed: Thiodiglycolic Acid; 20 mg/kg; iv; Female; Harlan Sprague Dawley
[28] = test system: Rat; experiment: concentration in plasma after dosing; details: 10 min; dosed: dichloroacetic acid; 10 mg/kg; iv; Male; F344
[29] = test system: Rat; experiment: concentration in plasma after dosing; details: 10 min; dosed: dichloroacetic acid; 10 mg/kg; iv; Male; F344; remark: listed apart in the source
[30] = test system: human; experiment: concentration in plasma after dosing; negative times count back from the end of exposure; details: dosed: trichloroethylene, 100 ppm, inhalation, duration: 4 hr, person
In short: (§1)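 Concentration-versus-time or amount-versus-time points were compiled from published in vivo toxicokinetic studies and from two structured collections. The studies were found by PubMed searching, classifier screening and manual review. Points were mostly digitised from plot screenshots with WebPlotDigitizer, otherwise copied from tables, and kept in the reported units. Dose, route, subject details and medium were curated by hand from each paper, and sampling and analytical methods follow each source and were often unreported.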

[31] = test system: Rat; experiment: concentration in plasma after dosing; details: dosed: dichloroacetic acid, 10 mg/kg, oral, Male, Harlan Sprague Dawley
[32] = test system: dog; details: dosed: tetrachloroethylene, 142 ppm, inhalation, duration: 4 hr, male, beagle
In short: as §1

ClCCOCOCCCl [Bis 2-Chloroethoxy Methane]
Details	concentration in heart [ng/g]	concentration in liver [ng/g]	concentration in plasma [ng/mL]	concentration in thymus [ng/g]
[1]	83.9	–	–	–
[2]	11400	–	–	–
[3]	–	–	86.2	–
[4]	–	343	–	–
[5]	401	–	–	–
[6]	–	–	24.8	–
[7]	116	–	–	–
[8]	–	–	–	153

OCCC(F)(F)C(F)(F)C(F)(F)C(F)(F)C(F)(F)C(F)(F)C(F)(F)C(F)(F)F [Fluorotelomer alcohol 8+2]
Details	concentration in brain [ng/g]	concentration in kidney [ng/g]
[9]	2520	–
[10]	–	271
[12]	–	631
[14]	151	–

concentration in plasma [ng/mL]
Details	0.25 h	1 h	6 h	24 h
[11]	253	–	40.7	–
[13]	–	3650	–	26.8

CCCCOC(=O)c1ccccc1C(=O)O [Mono-n-butyl phthalate]
Details	concentration in plasma [ng/mL]
[15]	1670
[16]	601
[17]	809

O=C(O)C(F)(F)C(F)(F)C(F)(F)C(F)(F)C(F)(F)C(F)(F)C(F)(F)C(F)(F)C(F)(F)F [Perfluorodecanoic acid]
Details	concentration in kidney [ng/g]
[18]	10600
[19]	4700

concentration in plasma [ng/mL]
Details	6 h	12 h	864 h	1200 h
[20]	–	4670	–	1400
[21]	6360	–	1550	–

CCC1(c2ccccc2)C(=O)NC(=O)NC1=O [Phenobarbital]
Details	concentration in plasma [ng/mL]
[22]	400

O=C(O)CSCC(=O)O [Thiodiglycolic Acid]
Details	concentration in heart [ng/g]	concentration in plasma [ng/mL]	concentration in thymus [ng/g]
[23]	–	304	–
[24]	–	–	986
[25]	–	360	–
[26]	–	615	–
[27]	2840	–	–

O=C(O)C(Cl)Cl [dichloroacetic acid]
Details	concentration in plasma [ng/mL]
[28]	7780
[29]	8110

Details	concentration in plasma [ng/mL]
[30], 0 h	6
[30], 0.25 h	9
[30], 0.5 h	13
[30], 1 h	12
[30], 2 h	11
[30], 4 h	5
[30], 8 h	5
[30], 12 h	4
[30], 14 h	4
[30], 18 h	5
[30], 41 h	6
[30], 65 h	4
[31], 5 min	621
[31], 40 min	137

[30], during exposure
Details	concentration in plasma [ng/mL]
-3.48 h	80
-3 h	8
-2 h	7
-1 h	7

O=C(O)C(Cl)(Cl)Cl [trichloroacetic acid]
[32]
Details	amount in urine after dosing [mg]
22 h	8.68
46 h	3
70 h	1.93
